One series addresses Plasma kallikrein (Homo sapiens, UniProt P03952). As to the kind of experiment: Inhibition of human plasma kallikrein using Mes-DArg-Pro-Arg-AMC as substrate by Dixon plot analysis. In short, it runs like this: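 Human plasma kallikrein (112 pM final) was assayed at room temperature in Tris·HCl 50 mM pH 8.0 with NaCl 154 mM. Mes-DArg-Pro-Arg-AMC served as substrate (KM 39 μM). Fluorescence was read at ex 355 / em 460 nm, with reactions started by enzyme.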

In series [1] the test system is Plasma. In words: Antifibrinolytic activity in human plasma assessed as inhibition of tPA-induced plasmin formation after 40 mins. The format is functional, cell-free. In short, it runs like this:
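Citrated human plasma at 37 °C with CaCl2 (12.5 mM in assay), tissue factor (stock 1/500 in assay) and tPA (12.3 nM in assay). Inhibitor dilutions, from 10 mM DMSO stocks diluted in 0.9% NaCl, were preincubated 5 min at 37 °C with these reagents, then started with prewarmed plasma. OD405 was read over 40 min.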

In series [2] the target is Trypsin (Sus scrofa, UniProt P00761). In words: Inhibition of porcine trypsin using Mes-DArg-Gly-Arg-AMC as substrate by Dixon plot analysis. The gist of the method: (§1)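 Porcine trypsin, 30 pM final, with substrate Mes-DArg-Gly-Arg-AMC (KM 8.3 μM). Buffer was 50 mM Tris·HCl pH 8.0 containing 154 mM NaCl, at room temperature. Reaction was started by enzyme and fluorescence read at ex 355 / em 460 nm. Ki was obtained from Dixon plots, mean of at least two measurements.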

For series [3], the target named is Vitamin K-dependent protein C (Homo sapiens, UniProt P04070). As to the kind of experiment: Inhibition of human activated Protein C using Mes-DArg-Pro-Arg-AMC as substrate by Dixon plot analysis. The gist of the method: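 Human aPC, 293 pM final. Run at room temperature in 50 mM Tris·HCl pH 8.0 with 154 mM NaCl. Substrate Mes-DArg-Pro-Arg-AMC, KM 26 μM. Fluorescence was read at ex 355 / em 460 nm, with reaction started by enzyme. Ki came from Dixon plots, mean of at least two measurements.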

Series [4] relates to Plasma. In words: Potency index, ratio of aprotinin IC50 to compound IC50 for inhibition of tPA-induced plasmin formation in human plasma. The format is functional.
In series [5] the test system is Plasma. As to the kind of experiment: Inhibition of TF/Ca2+-induced clotting in human plasma at 10 to 200 nM after 40 mins. The format is cell-free. The following applies: 0.2 µM. In short, it runs like this: (§2)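 Clotting was triggered in citrated human plasma at 37 °C by tissue factor (stock 1/500 in assay) plus CaCl2 (12.5 mM in assay), with tPA 12.3 nM present. Inhibitor was tested at 10–200 nM after 5 min preincubation of reagents at 37 °C. Clot formation was followed as the rapid initial OD405 rise to a plateau, read over 40 min.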

The target of the next series is Coagulation factor X (Homo sapiens, UniProt P00742). As to the kind of experiment: Inhibition of human f10a using Mes-DArg-Pro-Arg-AMC as substrate by Dixon plot analysis. The gist of the method:
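Human factor Xa, 97 pM in assay, in 50 mM Tris·HCl pH 8.0 with 154 mM NaCl at room temperature. Fluorogenic substrate Mes-DArg-Pro-Arg-AMC (KM 28 μM), read at ex 355 / em 460 nm after starting with enzyme. Ki was taken from Dixon plots and averaged over at least two measurements.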

The target in series [6] is T1, Plasminogen (Homo sapiens, UniProt P00747). As to the kind of experiment: Inhibition of human plasmin using Mes-DSer(Bzl)-Phe-Arg-AMC as substrate by Dixon plot analysis.
Target sequence in this assay (P00747 97-580 limits assumed): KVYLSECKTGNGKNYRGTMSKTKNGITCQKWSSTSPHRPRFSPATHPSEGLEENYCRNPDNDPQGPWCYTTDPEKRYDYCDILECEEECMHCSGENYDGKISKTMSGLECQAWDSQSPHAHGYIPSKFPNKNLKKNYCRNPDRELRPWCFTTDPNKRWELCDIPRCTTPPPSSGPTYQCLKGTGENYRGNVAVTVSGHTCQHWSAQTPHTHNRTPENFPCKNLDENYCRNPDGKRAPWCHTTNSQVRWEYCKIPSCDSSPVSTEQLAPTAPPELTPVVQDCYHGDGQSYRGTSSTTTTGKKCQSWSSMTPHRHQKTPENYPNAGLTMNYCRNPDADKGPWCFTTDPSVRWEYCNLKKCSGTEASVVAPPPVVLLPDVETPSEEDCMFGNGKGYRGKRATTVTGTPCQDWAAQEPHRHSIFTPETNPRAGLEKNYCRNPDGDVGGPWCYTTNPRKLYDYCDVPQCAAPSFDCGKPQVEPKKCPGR
Target sequence in this assay (P00747 581-810 limits assumed): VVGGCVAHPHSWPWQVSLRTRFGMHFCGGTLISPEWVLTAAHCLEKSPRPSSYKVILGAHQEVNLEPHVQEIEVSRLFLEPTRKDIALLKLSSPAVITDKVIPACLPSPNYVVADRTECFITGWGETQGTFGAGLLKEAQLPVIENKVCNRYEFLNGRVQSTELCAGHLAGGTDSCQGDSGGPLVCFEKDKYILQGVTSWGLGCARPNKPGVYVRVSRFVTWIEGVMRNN
The target of series [7] is T1, Plasminogen. In words: Binding affinity to human plasmin assessed as slow binding constant in presence of Mes-DArg-Phe-Arg-AMC after 20 mins by Dixon plot analysis.
Target sequence in this assay (P00747 97-580 limits assumed): as the sequence (P00747 97-580 limits assumed) above
Target sequence in this assay (P00747 581-810 limits assumed): as the sequence (P00747 581-810 limits assumed) above
In a further series the target is Prothrombin (Bos taurus, UniProt P00735). In words: Inhibition of bovine thrombin using Tos-Gly-Pro-Arg-AMC as substrate by Dixon plot analysis. The gist of the method:
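Bovine thrombin at 31 pM in assay, KM 5.4 μM for the substrate. Run at room temperature in 50 mM Tris·HCl pH 8.0 with 154 mM NaCl. Fluorescence read at ex 355 / em 460 nm, reaction started by enzyme addition. Ki from Dixon plots, average of at least two measurements.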

The target of series [8] is T1, Plasminogen. In words: Inhibition of human plasmin.
Target sequence in this assay (P00747 whole entry, looked up): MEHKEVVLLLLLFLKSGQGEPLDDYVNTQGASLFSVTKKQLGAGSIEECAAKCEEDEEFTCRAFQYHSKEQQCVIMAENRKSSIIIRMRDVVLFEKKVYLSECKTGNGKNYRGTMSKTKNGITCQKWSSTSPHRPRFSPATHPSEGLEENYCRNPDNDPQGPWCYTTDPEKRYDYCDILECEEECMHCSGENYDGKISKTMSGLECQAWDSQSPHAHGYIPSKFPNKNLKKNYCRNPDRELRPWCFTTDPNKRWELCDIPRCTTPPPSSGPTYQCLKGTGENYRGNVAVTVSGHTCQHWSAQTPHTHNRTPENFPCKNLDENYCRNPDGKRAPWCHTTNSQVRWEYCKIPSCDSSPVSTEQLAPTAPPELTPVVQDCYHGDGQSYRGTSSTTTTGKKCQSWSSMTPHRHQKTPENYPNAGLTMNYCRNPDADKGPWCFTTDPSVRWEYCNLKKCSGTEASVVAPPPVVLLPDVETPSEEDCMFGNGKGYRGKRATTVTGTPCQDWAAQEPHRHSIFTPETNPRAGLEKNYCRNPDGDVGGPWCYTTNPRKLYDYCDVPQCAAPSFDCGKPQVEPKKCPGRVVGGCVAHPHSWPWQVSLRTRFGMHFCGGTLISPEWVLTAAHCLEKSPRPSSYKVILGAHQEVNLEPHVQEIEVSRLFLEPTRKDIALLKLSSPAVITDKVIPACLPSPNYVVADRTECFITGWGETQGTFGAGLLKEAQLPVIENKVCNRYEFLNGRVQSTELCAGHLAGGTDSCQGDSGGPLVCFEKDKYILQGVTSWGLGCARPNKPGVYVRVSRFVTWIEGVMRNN
Series [9] relates to Plasma. As to the kind of experiment: Inhibition of TF/Ca2+-induced clotting in human plasma after 40 mins. The format is cell-free. The gist of the method:
as §2

For series [10], the target named is Trypsin (Homo sapiens, UniProt P07477+P07478+P35030). As to the kind of experiment: Inhibition of trypsin (unknown origin). The format is protein assay. The gist of the method: as §1

A value given as a limit tells only on which side of the number the result lay.

Trypsin (Sus scrofa, UniProt P00761), sequence (P00761 whole entry): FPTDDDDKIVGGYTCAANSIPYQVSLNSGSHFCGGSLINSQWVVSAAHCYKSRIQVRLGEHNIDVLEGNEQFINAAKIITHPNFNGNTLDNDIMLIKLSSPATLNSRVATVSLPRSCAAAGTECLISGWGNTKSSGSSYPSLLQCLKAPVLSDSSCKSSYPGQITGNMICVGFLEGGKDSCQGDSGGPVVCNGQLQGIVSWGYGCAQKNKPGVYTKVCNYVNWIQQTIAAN
Vitamin K-dependent protein C, sequence (P04070 43-197 limits assumed): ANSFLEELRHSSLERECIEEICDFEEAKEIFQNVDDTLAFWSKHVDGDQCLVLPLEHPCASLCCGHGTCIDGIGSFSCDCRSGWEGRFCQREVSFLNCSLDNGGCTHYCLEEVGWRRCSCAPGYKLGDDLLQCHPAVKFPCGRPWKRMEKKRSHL
Vitamin K-dependent protein C, sequence (P04070 212-461 limits assumed): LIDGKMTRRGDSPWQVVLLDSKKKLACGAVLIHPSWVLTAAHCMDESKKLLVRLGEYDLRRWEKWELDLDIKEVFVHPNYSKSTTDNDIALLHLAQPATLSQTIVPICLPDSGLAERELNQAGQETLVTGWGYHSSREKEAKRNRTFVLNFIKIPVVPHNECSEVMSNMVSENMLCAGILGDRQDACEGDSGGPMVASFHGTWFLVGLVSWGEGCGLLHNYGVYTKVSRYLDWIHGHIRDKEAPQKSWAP
Plasma kallikrein, sequence (P03952 20-390 limits assumed): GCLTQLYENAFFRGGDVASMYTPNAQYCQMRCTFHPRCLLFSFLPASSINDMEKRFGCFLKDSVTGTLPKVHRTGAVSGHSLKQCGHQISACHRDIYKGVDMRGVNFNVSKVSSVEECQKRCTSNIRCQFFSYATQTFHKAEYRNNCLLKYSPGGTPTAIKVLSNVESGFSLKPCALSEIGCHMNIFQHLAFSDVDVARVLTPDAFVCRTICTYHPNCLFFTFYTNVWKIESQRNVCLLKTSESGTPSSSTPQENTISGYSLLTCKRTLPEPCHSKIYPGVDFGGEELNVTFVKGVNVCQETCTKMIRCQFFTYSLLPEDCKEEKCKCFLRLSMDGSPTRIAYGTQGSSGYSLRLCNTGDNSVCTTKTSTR
Plasma kallikrein, sequence (P03952 391-638 limits assumed): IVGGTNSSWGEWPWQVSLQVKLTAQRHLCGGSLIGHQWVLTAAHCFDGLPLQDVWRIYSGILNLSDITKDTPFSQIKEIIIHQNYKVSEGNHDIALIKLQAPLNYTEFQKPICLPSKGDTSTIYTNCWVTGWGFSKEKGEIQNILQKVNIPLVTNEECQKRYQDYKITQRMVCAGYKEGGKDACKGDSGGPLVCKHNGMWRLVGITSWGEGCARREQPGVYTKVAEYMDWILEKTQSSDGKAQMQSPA
Coagulation factor X, sequence (P00742 41-179 limits assumed): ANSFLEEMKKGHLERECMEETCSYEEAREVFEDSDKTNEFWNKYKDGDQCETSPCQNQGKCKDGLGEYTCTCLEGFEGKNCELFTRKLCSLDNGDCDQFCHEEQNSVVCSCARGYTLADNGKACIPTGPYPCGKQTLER
Coagulation factor X, sequence (P00742 235-488 limits assumed): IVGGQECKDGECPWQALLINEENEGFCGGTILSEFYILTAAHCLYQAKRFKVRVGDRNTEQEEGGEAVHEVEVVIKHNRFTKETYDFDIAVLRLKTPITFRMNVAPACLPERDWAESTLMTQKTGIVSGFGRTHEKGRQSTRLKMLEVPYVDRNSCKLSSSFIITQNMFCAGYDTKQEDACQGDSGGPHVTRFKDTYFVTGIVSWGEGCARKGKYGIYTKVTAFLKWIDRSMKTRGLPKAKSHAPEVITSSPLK

Regarding `NCc1ccc(CNC(=O)[C@@H]2Cc3ccc(cc3)NC(=O)CCN3CCN(CCC(=O)Nc4ccc(cc4)C[C@@H](NS(=O)(=O)c4ccccc4)C(=O)N2)CC3)cc1.O=C(O)C(F)(F)F.O=C(O)C(F)(F)F.O=C(O)C(F)(F)F`, the inhibition constant (Ki) (usually a dissociation constant, usually derived from enzyme kinetics or from competition with a known ligand) is 48700 nM on Plasma kallikrein; 1540 nM on Trypsin [2]; above 100000 nM in series [3]; above 100000 nM at Coagulation factor X; 0.56 nM at Plasminogen [6]; 0.54 nM at Plasminogen [7]. Also, the inhibitory constant (Ki) on Prothrombin turned out to be 36900 nM. In addition, in the series with Plasma [1], the half-inhibitory concentration (IC50) – broadly, the concentration at which inhibition is half-maximal – was 81 nM. In addition, the “Ratio IC50” value in the series with Plasma [4] is 3. For the same molecule, in the series on Plasma [5], the Activity result is “Non-Toxic”.

On Plasminogen [8], `CC(C)(C)OC[C@@H](NS(=O)(=O)Cc1ccccc1)C(=O)NCC(=O)NCc1ccc(C(=N)N)cc1` came in with a Ki of 7700 nM.

On Plasminogen [8], `CC(C)(C)OC[C@@H](NS(=O)(=O)c1ccccc1)C(=O)NCC(=O)NCc1ccc(C(=N)N)cc1` returned an inhibition constant (Ki) of 24000 nM.

Consider `N=C(N)c1ccc(CNC(=O)[C@@H]2Cc3ccc(cc3)NC(=O)CN3CCN(CC3)CC(=O)Nc3ccc(cc3)C[C@@H](NS(=O)(=O)NC3CCCCC3)C(=O)N2)cc1`, for which, in the series on Plasma [1], the half-inhibitory concentration (IC50) amounted to 53 nM. Moreover, the Ki on Trypsin [2] is 136 nM; in series [3], above 30000 nM; at Plasminogen [7], 0.42 nM; at Prothrombin, 15800 nM.

As to `N=C(N)c1ccc(CNC(=O)[C@H](Cc2cccc(CN)c2)NC(=O)[C@@H](CCCc2ccccc2)NS(=O)(=O)Cc2cccc(C(=O)O)c2)cc1`, in the series with Plasma [9], the Activity result is on record as “Toxic”. In addition, on Trypsin [10], the inhibitory constant (Ki) was 3.6 nM.

As to `NCc1ccc(CNC(=O)[C@@H]2Cc3ccc(cc3)NC(=O)CCN3CCN(CCC(=O)Nc4ccc(cc4)C[C@@H](NS(=O)(=O)NC4CCCCC4)C(=O)N2)CC3)cc1`, the inhibition constant Ki is 43200 nM at Plasma kallikrein; 351 nM at Trypsin [2]; above 100000 nM in series [3]; above 100000 nM at Coagulation factor X; 0.52 nM on Plasminogen [6]; 0.43 nM at Plasminogen [7]. Besides, the affinity on Prothrombin, expressed as Ki, was 7130 nM. The IC50 with Plasma [1] came to 100 nM.

(Values after ChEMBL document CHEMBL4425109, “Optimization of Cyclic Plasmin Inhibitors: From Benzamidines to Benzylamines” (J Med Chem, 2016).)
